Assay outcomes deposited in PubChem BioAssay by several laboratories.
Most compounds without a hit are left out; they make up all but 6.4% or so of the library.
HUVEC prolif 384 = inhibitors of human endothelial cell proliferation; HUVEC proliferation, CellTiter-Glo luminescence, 72 h; hits give low values; viability, % at 10 µM (by protocol); 86,000 compounds, 1.1% hits; AID 648;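 active = viability at or below 30%; inactive = viability above 30%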
H69AR growth 86K = blocks growth of human H69AR lung tumor cells; AID 598; viability, % at 10 µM; H69AR lung tumor viability, ATP luminescence, 72 h; hits give low values; 85,000 compounds, 6% hits;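 active = viability at or below 40%; inactive = viability above 40%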;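 also: multidrug resistant small cell line overexpressing MRP-1 efflux transporter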
Jurkat viability = cytotoxicity toward Jurkat cells; Jurkat E6.1 viability, ATP luminescence, 48 h; inhibition, % at 4 µM; 56,000 compounds, 1.2% hits; AID 463;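 active = inhibition above the mean inhibition of all tested compounds plus 3 SD, cut at about 28% in these data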
Ecoli WT expand = growth inhibitors of E. coli BW25113 wild type. OD600 absorbance. growth inhibition, % at 100 µM. 98,000 compounds, 0.15% hits. AID 710;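 active = growth inhibition above about 50% at one test dose, limit read from the data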;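 also: growth measured after 20 h incubation at 37 °C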
Ecoli tolC = growth inhibitors of E. coli BW25113 tolC mutant. OD615. growth inhibition, % at 10 µM (by protocol). 65,000 compounds, 2.2% hits. AID 573;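 active = growth inhibition at or above a cutoff equal to the mean over every tested compound plus 3 SD, cut at about 60% in these data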;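 also: growth measured after 20 h incubation at 37 °C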
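Signal: optical density read at 615 nm; Assay system: E. coli ΔtolC::kan strain BW25113; Times: 20 h incubation with compound, 37 °C; Dosing: 10 µM final, single dose.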
Fibroblast inh = blocks proliferation of human lung fibroblasts. LL 47 human lung fibroblast viability, ATP luminescence; hits give low values. viability, % at 10 µM. 85,000 compounds, 1.1% hits;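 active = viability at or below 50% in the single dose screen; inactive = viability above 50%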;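 also: compound exposure lasted 72 h before the ATP readout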
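material = human LL 47 lung fibroblast cells | dosing = compounds added from tenfold dosing solution, 0.1% DMSO final | timing = overnight cell rest, 72 h compound treatment at 37 °C | measured by = CellTiter-Glo luminescence measuring cellular ATP | evaluation = % viability versus median cells-only luminescence | control set = cell-only wells, no compound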
A number is an active result; n = inactive; x = no result shown.

SMILES	HUVEC prolif 384	H69AR growth 86K	Jurkat viability	Ecoli WT expand	Ecoli tolC	Fibroblast inh
N=c1c2c(-c3ccccc3)c(-c3ccccc3)n(Cc3ccccc3)c2ncn1CCCn1ccnc1	2.3	-0.2	x	n	n	2.4
CC(=O)Nc1ccc(NC(=O)CSc2nnc(-c3ccco3)n2Cc2ccco2)cc1	n	11.5	x	n	x	n
Cc1ccc(/C(O)=C2\C(=O)C(=O)N(CC(C)O)C2c2ccc(N(C)C)cc2)cc1 (configuration not stated)	n	n	n	n	n	n
CN(C)CCC(=O)c1ccc(Cl)cc1	n	19	n	n	n	n
CCN(C(=O)c1cc2cc3ccc(C)cc3nc2o1)c1ccc(OC)cc1	n	n	n	n	72	n
COc1ccccc1-c1nc(C(N)=O)c2[nH]c(=O)n(-c3cccc(C)c3)c2n1	x	x	n	n	n	x
O=C(CSc1ncn(-c2ccccc2)n1)Nc1nc2c(s1)CCCC2	n	n	n	n	61	n
Cc1nnc(SCc2cccs2)[nH]c1=O	x	x	x	x	n	x
Cc1cccc(-n2ncc3c(N4CCC5(CC4)OCCO5)ncnc32)c1	n	33	n	x	n	n
C=CCNc1nnc(SC2CC(=O)N(c3ccc(OCCC)cc3)C2=O)s1 (configuration not stated)	n	1.9	x	n	x	n
Cc1nc(-c2c(-c3ccc(O)cc3O)noc2C(F)(F)F)cs1	n	n	x	n	n	n
Cc1ccc(NC(=O)Nc2nc(-c3ccc(C)s3)cs2)cc1	x	x	x	n	x	x
CCOC(=O)c1cnc(-n2nc(C)cc2C)nc1NC	n	n	n	n	n	n
CCc1nc(N2CCCC(C)C2)c2oc3ccccc3c2n1 (configuration not stated)	n	n	n	n	100.0	n
Cc1ccc(CNC(=O)Nc2cccs2)cc1	n	n	x	n	n	n
COCCCNc1nc2c(c(=O)n(C)c(=O)n2C)n1Cc1cccc(OC)c1	n	n	x	n	n	n
N#CC1=C(N)N(c2ccccc2)C(c2cccc([N+](=O)[O-])c2)C1(C#N)C#N (configuration not stated)	n	10	x	n	x	n
N#CC1=C(N)Oc2cc3ccccc3cc2C1c1cccnc1 (configuration not stated)	n	19.6	x	n	x	n
COc1cccc(N2CCN(C(=O)c3ccc(N4C(=O)NC5CC4(C)Oc4ccccc45)cc3)CC2)c1 (configuration not stated)	n	n	n	n	n	n
Cn1c(N)c(C(=O)CCl)c(=O)n(C)c1=O	n	3.0	x	n	x	n
Oc1ccc(C2Nc3cccc4cccc(c34)N2)c(O)c1	n	17.0	x	n	x	n
Cc1cc(NC(=O)CSc2nc3ccccc3c(=O)n2-c2ccccc2)no1	x	x	x	n	x	x
CCN(Cc1ccncc1)S(=O)(=O)c1ccc(C(C)=O)cc1	n	n	30	n	n	n
CCOc1cc2[nH]c(=O)n(Cc3cccc(OC)c3)c(=O)c2cc1OCC	n	20.9	n	n	n	n
O=C1CC(c2ccco2)CC2=C1C1c3ccccc3C(=O)N1c1ccccc1N2 (configuration not stated)	n	n	n	n	89	n
SMILES	HUVEC prolif 384	H69AR growth 86K	Jurkat viability	Ecoli WT expand	Ecoli tolC	Fibroblast inh
COc1cc(S(=O)(=O)NCCc2ccc3c(c2)OCO3)ccc1-n1cnnn1	n	x	n	n	n	n
CC(C)(C)c1ccc(OCc2nc(-c3ccccn3)no2)c(Br)c1	n	n	n	n	100	n
Nc1ncncc1-c1ccc([N+](=O)[O-])cc1	x	x	x	78	x	x
Cc1nc(NC2=NCN(CCc3ccccc3)CN2)nc2c(C)cccc12	1.7	5.5	n	x	x	32
Cc1ccccc1CS(=O)(=O)c1nnc([C@H](Cc2ccccc2)NC(=O)OC(C)(C)C)o1	n	1.2	x	n	x	5.5
CCOc1ccc(-n2c(SCC(=O)Nc3cc(C)on3)nnc2-c2c[nH]c3ccccc23)cc1	n	27	x	n	x	n
Cc1cccc(-n2c(=O)[nH]c3c(C(N)=O)nc(-c4ccccc4Cl)nc32)c1	n	2.5	n	n	n	n
CCOc1cccc2cc(-c3nnc(NCc4ccco4)s3)c(=O)oc12	19.5	3.7	n	n	n	n
Cc1ccc2c(c1)-c1c(cnn1CC(=O)N(CCC#N)c1ccccc1)CO2	n	n	n	n	n	n
COc1cccc(Cn2c(-c3nonc3N)nc3ccccc32)c1	n	24	81	n	n	n
Cc1ccnc(N2CCC(C(=O)Nc3cccc(C(F)(F)F)c3)CC2)n1	n	n	n	n	65	n
CCOc1ccc(N2C(=O)CC(Sc3ncccn3)C2=O)cc1 (configuration not stated)	n	n	n	n	n	n
CCOC(=O)NC1(Nc2ccc(Cl)cn2)Oc2ccccc2O1	n	28.2	33.0	n	n	n
C(=N\c1nccs1)/c1cccnc1	n	n	x	x	n	n
COc1ccc(N2C(=O)CC(Sc3nc(C)cc(C)c3C#N)C2=O)cc1 (configuration not stated)	n	n	x	x	x	n
CC1(C)Cc2ccccc2C(N/N=C/c2cccc(F)c2)=N1	x	x	x	n	x	x
O=C(NCC(=O)N(Cc1ccccc1)C(C(=O)NC1CCCC1)c1ccncc1)c1ccco1 (configuration not stated)	n	n	x	x	x	n
Cc1csc(NC(=O)CSc2ncnc3c2cnn3-c2ccccc2Cl)n1	n	n	n	n	61	n
Cn1cc(SCC(=O)Nc2nc3ccccc3s2)c2ccccc21	10	n	x	n	62	n
COc1ccc2nc(NCc3ccccc3)[nH]c2c1	n	20	n	n	n	n
CCOC(=O)c1cc2oc(C)cc2n1CC(=O)OC1CCCCC1	n	n	n	n	74	n
Cc1ccc(S(=O)(=O)c2c(COC(=O)c3ccc(Cl)cc3)c(-c3ccccc3)nn2C)cc1	n	n	x	n	x	n
O=C(COc1ccc2ccccc2c1)Nc1ccc(S(=O)(=O)N2CCCCCC2)cc1	n	n	x	x	x	n
OC(CN1CCN(Cc2ccc3c(c2)OCO3)CC1)c1c[nH]c2ccccc12 (configuration not stated)	n	n	x	n	x	n
CCOc1ccc(C(=O)Nc2cc(=O)n(C)c(=O)n2C)cc1	n	n	n	x	n	n
SMILES	HUVEC prolif 384	H69AR growth 86K	Jurkat viability	Ecoli WT expand	Ecoli tolC	Fibroblast inh
Cc1noc(C)c1CSc1nc2sc(C)c(C)c2c(=O)n1-c1ccccc1	n	n	n	n	n	n
CC(=O)C(C(C)=O)c1c(Cl)c(O)c(O)c2c(C(=O)c3ccccc3)coc12	n	1.6	49	n	n	47
CCCCNC(=O)c1cn(-c2ccc(OCC)cc2)c(=O)c2cc(OC)c(OC)cc12	n	n	x	n	x	n
O=C(CSC1=NCCS1)Nc1nc2c(s1)CCCC2	n	17	n	n	n	n
CC(=O)Nc1ccc(N=Cc2ccc[nH]2)cc1	x	x	n	n	n	x
Cc1nnc(SCCn2c(N3CCC(Cc4ccccc4)CC3)nc3c2c(=O)[nH]c(=O)n3C)s1	x	x	x	x	n	x
